In ChEMBL document CHEMBL1152988, “Mutated response regulator graR is responsible for phenotypic conversion of Staphylococcus aureus from heterogeneous vancomycin-intermediate resistance to vancomycin-intermediate resistance” (2008):
Converted amounts (≈) assume the structure as drawn.

Assays:
Staphylococcus aureus [1] = assay: Antibacterial activity against graSR gene knockout heterogeneous vancomycin-intermediate Staphylococcus aureus Mu3 after 48 hrs by agar dilution method; type: functional; settings: Mu3, 48 h
Procedure, shortened: (§1)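 Agar dilution MICs per CLSI, with vancomycin MIC in BHI agar. Vancomycin, teicoplanin and daptomycin were tested at linear 1-mg/liter concentration steps; oxacillin was tested by twofold dilutions. Plates were read at 24 h and again at 48 h so a slow-growing resistant subpopulation would not be missed. graSR-null mutants were made by allelic exchange, replacing graSR with a cat cassette.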

Staphylococcus aureus [2] = assay: Antibacterial activity against mutated graR gene knockout vancomycin-susceptible Staphylococcus aureus N315 after 48 hrs by agar dilution method; type: functional; settings: N315, 48 h; procedure, shortened: as §1
Staphylococcus aureus [3] = assay: Antibacterial activity against vancomycin-susceptible Staphylococcus aureus N315 harboring shuttle vector pYT3 after 24 hrs by agar dilution method; type: functional; settings: N315, 24 h
Procedure, shortened: (§2)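 Host carries shuttle vector pYT3, either empty or carrying PCR-cloned graR (SA0614) from N315 (intact) or Mu50 (N197S mutant), introduced by electroporation and sequence-verified. MICs were determined by agar dilution per CLSI, with vancomycin MIC in BHI agar. Glycopeptides and daptomycin were tested at 1-mg/liter linear steps, oxacillin by twofold dilutions. Plates were read at 24 h and 48 h.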

Staphylococcus aureus [4] = assay: Antibacterial activity against heterogeneous vancomycin-intermediate Staphylococcus aureus Mu3 harboring mutated graR gene after 48 hrs by agar dilution method; type: functional; settings: Mu3, 48 h; procedure, shortened: as §2
Staphylococcus aureus [5] = assay: Antibacterial activity against mutated graSR gene knockout vancomycin-susceptible Staphylococcus aureus N315 after 48 hrs by agar dilution method; type: functional; settings: N315, 48 h; procedure, shortened: as §1
Staphylococcus aureus [6] = assay: Antibacterial activity against vancomycin-intermediate Staphylococcus aureus Mu50 after 24 hrs by agar dilution method; type: functional; settings: Mu50, 24 h; procedure, shortened: as §1
Staphylococcus aureus [7] = assay: Antibacterial activity against vancomycin-susceptible Staphylococcus aureus N315 harboring mutated graR gene after 24 hrs by agar dilution method; type: functional; settings: N315, 24 h; procedure, shortened: as §2
Staphylococcus aureus [8] = assay: Antibacterial activity against heterogeneous vancomycin-intermediate Staphylococcus aureus Mu3 harboring intact graR gene after 48 hrs by agar dilution method; type: functional; settings: Mu3, 48 h; procedure, shortened: as §2
Staphylococcus aureus [9] = assay: Antibacterial activity against heterogeneous vancomycin-intermediate Staphylococcus aureus Mu3 harboring shuttle vector pYT3 after 48 hrs by agar dilution method; type: functional; settings: Mu3, 48 h; procedure, shortened: as §2
Staphylococcus aureus [10] = assay: Antibacterial activity against graSR gene knockout vancomycin-susceptible Staphylococcus aureus N315 after 48 hrs by agar dilution method; type: functional; settings: N315, 48 h; procedure, shortened: as §1
Staphylococcus aureus [11] = assay: Antibacterial activity against mutated graSR gene knockout vancomycin-susceptible Staphylococcus aureus N315 after 24 hrs by agar dilution method; type: functional; settings: N315, 24 h; procedure, shortened: as §1
Staphylococcus aureus [12] = assay: Antibacterial activity against heterogeneous vancomycin-intermediate Staphylococcus aureus Mu3 harboring intact graR gene after 24 hrs by agar dilution method; type: functional; settings: Mu3, 24 h; procedure, shortened: as §2
Staphylococcus aureus [13] = assay: Antibacterial activity against heterogeneous vancomycin-intermediate Staphylococcus aureus Mu3 harboring shuttle vector pYT3 after 24 hrs by agar dilution method; type: functional; settings: Mu3, 24 h; procedure, shortened: as §2
Staphylococcus aureus [14] = assay: Antibacterial activity against heterogeneous vancomycin-intermediate Staphylococcus aureus Mu3 harboring mutated graR gene after 24 hrs by agar dilution method; type: functional; settings: Mu3, 24 h; procedure, shortened: as §2
Staphylococcus aureus [15] = assay: Antibacterial activity against vancomycin-susceptible Staphylococcus aureus N315 after 24 hrs by agar dilution method; type: functional; settings: N315, 24 h; procedure, shortened: as §1
Staphylococcus aureus [16] = assay: Antibacterial activity against vancomycin-susceptible Staphylococcus aureus N315 after 48 hrs by agar dilution method; type: functional; settings: N315, 48 h; procedure, shortened: as §1
Staphylococcus aureus [17] = assay: Antibacterial activity against mutated graR gene knockout heterogeneous vancomycin-intermediate Staphylococcus aureus Mu3 after 48 hrs by agar dilution method; type: functional; settings: Mu3, 48 h; procedure, shortened: as §1
Staphylococcus aureus [18] = assay: Antibacterial activity against graSR gene knockout heterogeneous vancomycin-intermediate Staphylococcus aureus Mu3 after 24 hrs by agar dilution method; type: functional; settings: Mu3, 24 h; procedure, shortened: as §1
Staphylococcus aureus [19] = assay: Antibacterial activity against heterogeneous vancomycin-intermediate Staphylococcus aureus Mu3 after 24 hrs by agar dilution method; type: functional; settings: Mu3, 24 h; procedure, shortened: as §1
Staphylococcus aureus [20] = assay: Antibacterial activity against heterogeneous vancomycin-intermediate Staphylococcus aureus Mu3 after 48 hrs by agar dilution method; type: functional; settings: Mu3, 48 h; procedure, shortened: as §1
Staphylococcus aureus [21] = assay: Antibacterial activity against vancomycin-susceptible Staphylococcus aureus N315 harboring shuttle vector pYT3 after 48 hrs by agar dilution method; type: functional; settings: N315, 48 h; procedure, shortened: as §2
Staphylococcus aureus [22] = assay: Antibacterial activity against vancomycin-susceptible Staphylococcus aureus N315 harboring mutated graR gene after 48 hrs by agar dilution method; type: functional; settings: N315, 48 h; procedure, shortened: as §2
Staphylococcus aureus [23] = assay: Antibacterial activity against mutated graR gene knockout vancomycin-susceptible Staphylococcus aureus N315 after 24 hrs by agar dilution method; type: functional; settings: N315, 24 h; procedure, shortened: as §1
Staphylococcus aureus [24] = assay: Antibacterial activity against vancomycin-susceptible Staphylococcus aureus N315 harboring intact graR gene after 48 hrs by agar dilution method; type: functional; settings: N315, 48 h; procedure, shortened: as §2
Staphylococcus aureus [25] = assay: Antibacterial activity against mutated graR gene knockout heterogeneous vancomycin-intermediate Staphylococcus aureus Mu3 after 24 hrs by agar dilution method; type: functional; settings: Mu3, 24 h; procedure, shortened: as §1
Staphylococcus aureus [26] = assay: Antibacterial activity against graSR gene knockout vancomycin-susceptible Staphylococcus aureus N315 after 24 hrs by agar dilution method; type: functional; settings: N315, 24 h; procedure, shortened: as §1
Staphylococcus aureus [27] = assay: Antibacterial activity against vancomycin-intermediate Staphylococcus aureus Mu50 after 48 hrs by agar dilution method; type: functional; settings: Mu50, 48 h; procedure, shortened: as §1
Staphylococcus aureus [28] = assay: Antibacterial activity against vancomycin-susceptible Staphylococcus aureus N315 harboring intact graR gene after 24 hrs by agar dilution method; type: functional; settings: N315, 24 h; procedure, shortened: as §2
Staphylococcus aureus [29] = assay: Antibacterial activity against vancomycin-susceptible Staphylococcus aureus N315 harboring complement system vraSR by agar dilution method

Structure (SMILES) | MIC (Staphylococcus aureus [1]) [µg/mL] | MIC (Staphylococcus aureus [2]) [µg/mL] | MIC (Staphylococcus aureus [3]) [µg/mL] | MIC (Staphylococcus aureus [4]) [µg/mL] | MIC (Staphylococcus aureus [5]) [µg/mL] | MIC (Staphylococcus aureus [6]) [µg/mL] | MIC (Staphylococcus aureus [7]) [µg/mL] | MIC (Staphylococcus aureus [8]) [µg/mL] | MIC (Staphylococcus aureus [9]) [µg/mL] | MIC (Staphylococcus aureus [10]) [µg/mL] | MIC (Staphylococcus aureus [11]) [µg/mL] | MIC (Staphylococcus aureus [12]) [µg/mL] | MIC (Staphylococcus aureus [13]) [µg/mL] | MIC (Staphylococcus aureus [14]) [µg/mL] | MIC (Staphylococcus aureus [15]) [µg/mL] | MIC (Staphylococcus aureus [16]) [µg/mL] | MIC (Staphylococcus aureus [17]) [µg/mL] | MIC (Staphylococcus aureus [18]) [µg/mL] | MIC (Staphylococcus aureus [25]) [µg/mL] | MIC (Staphylococcus aureus [27]) [µg/mL] | other results
CCCCCCCCCC(=O)N[C@@H](Cc1c[nH]c2ccccc12)C(=O)N[C@H](CC(N)=O)C(=O)N[C@@H](CC(=O)O)C(=O)N[C@@H]1C(=O)NCC(=O)N[C@@H](CCCN)C(=O)N[C@@H](CC(=O)O)C(=O)N[C@H](C)C(=O)N[C@@H](CC(=O)O)C(=O)NCC(=O)N[C@H](CO)C(=O)N[C@@H]([C@H](C)CC(=O)O)C(=O)N[C@@H](CC(=O)c2ccccc2N)C(=O)O[C@@H]1C | 0.5 (≈ 0.309 µM) | 1 (≈ 0.617 µM) | 0.5 (≈ 0.309 µM) | 3 (≈ 1.85 µM) | 1 (≈ 0.617 µM) | 3 (≈ 1.85 µM) | 1 (≈ 0.617 µM) | 3 (≈ 1.85 µM) | 2 (≈ 1.23 µM) | 0.5 (≈ 0.309 µM) | 1 (≈ 0.617 µM) | 3 (≈ 1.85 µM) | 1 (≈ 0.617 µM) | 3 (≈ 1.85 µM) | 0.5 (≈ 0.309 µM) | 0.5 (≈ 0.309 µM) | 3 (≈ 1.85 µM) | 0.5 (≈ 0.309 µM) | 3 (≈ 1.85 µM) | 3 (≈ 1.85 µM) | MIC (Staphylococcus aureus [19]): 1 µg/mL (≈ 0.617 µM); MIC (Staphylococcus aureus [20]): 1 µg/mL (≈ 0.617 µM); MIC (Staphylococcus aureus [21]): 0.5 µg/mL (≈ 0.309 µM); MIC (Staphylococcus aureus [22]): 1 µg/mL (≈ 0.617 µM); MIC (Staphylococcus aureus [23]): 1 µg/mL (≈ 0.617 µM); MIC (Staphylococcus aureus [24]): 0.5 µg/mL (≈ 0.309 µM); MIC (Staphylococcus aureus [26]): 0.5 µg/mL (≈ 0.309 µM); MIC (Staphylococcus aureus [28]): 0.5 µg/mL (≈ 0.309 µM)
Cc1onc(-c2ccccc2)c1C(=O)N[C@@H]1C(=O)N2[C@@H]1SC(C)(C)[C@@H]2C(=O)O [OXACILLIN] | 1020 (≈ 2550 µM) | 4 (≈ 9.96 µM) | 4 (≈ 9.96 µM) | 1020 (≈ 2550 µM) | 0.5 (≈ 1.25 µM) | 512 (≈ 1280 µM) | 0.25 (≈ 0.623 µM) | 1020 (≈ 2550 µM) | > 1020 | 16 (≈ 39.9 µM) | 0.5 (≈ 1.25 µM) | 1020 (≈ 2550 µM) | 1020 (≈ 2550 µM) | 1020 (≈ 2550 µM) | 2 (≈ 4.98 µM) | 8 (≈ 19.9 µM) | 1020 (≈ 2550 µM) | 1020 (≈ 2550 µM) | 1020 (≈ 2550 µM) | 512 (≈ 1280 µM) | MIC (Staphylococcus aureus [19]): 1020 µg/mL (≈ 2550 µM); MIC (Staphylococcus aureus [20]): > 1020 µg/mL; MIC (Staphylococcus aureus [21]): 4 µg/mL (≈ 9.96 µM); MIC (Staphylococcus aureus [22]): 0.25 µg/mL (≈ 0.623 µM); MIC (Staphylococcus aureus [23]): 2 µg/mL (≈ 4.98 µM); MIC (Staphylococcus aureus [24]): 1 µg/mL (≈ 2.49 µM); MIC (Staphylococcus aureus [26]): 4 µg/mL (≈ 9.96 µM); MIC (Staphylococcus aureus [28]): 0.5 µg/mL (≈ 1.25 µM)
CN[C@H](CC(C)C)C(=O)N[C@H]1C(=O)N[C@@H](CC(N)=O)C(=O)N[C@H]2C(=O)N[C@H]3C(=O)N[C@H](C(=O)N[C@H](C(=O)O)c4cc(O)cc(O)c4-c4cc3ccc4O)[C@H](O)c3ccc(c(Cl)c3)Oc3cc2cc(c3O[C@@H]2O[C@H](CO)[C@@H](O)[C@H](O)[C@H]2O[C@H]2C[C@](C)(N)[C@H](O)[C@H](C)O2)Oc2ccc(cc2Cl)[C@H]1O [VANCOMYCIN] |  |  |  |  |  |  |  |  |  |  |  |  |  |  |  |  |  |  | 3 (≈ 2.07 µM) | 8 (≈ 5.52 µM) | MIC (Staphylococcus aureus [29]): ≥ 4 µg/mL
